Screening results (PubChem BioAssay)
CRFBP-R2 agonist – CRF-BP/CRF-R2 complex agonism; HEK293 CRF-R2/CRF-BP, calcium dye fluorescence (FLIPR); percent of saturating CRF peptide response; activation, % at 13.2 µM; 350,000 compounds, 0.46% hits; AID 588473;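 active means activation of at least 50%, plus an integration ratio under a set limit after plate pattern correction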
CRFR2-BP antag – antagonists of CRF-binding protein/CRF-R2 receptor complex; HEK293 CRF-R2/CRF-BP, CRF-induced calcium fluorescence; inhibition, % at 11.8 µM; 350,000 compounds, 0.59% hits;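 active means inhibition of the ligand-induced calcium signal above about 50% at the single tested concentration, limit read from the data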
ANO1 activ – activates or potentiates the mouse TMEM16A chloride channel | HEK293 TMEM16A/YFP-H148Q/I152L, iodide quench fluorescence; active compounds read low | 340,000 compounds, 0.3% hits | B-score at 10 µM | AID 623877;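 active means fluorescence-ratio B-score plate-corrected deviation score at least 3 library SD below zero, with starting fluorescence score within 5 deviations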;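 further: channel opened by trigger with iodide after compound preincubation; score built on the fluorescence ratio of max minus min over baseline; more negative score means more quench and so TMEM16A activation or potentiation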
TAAR1 antag – antagonists of human TAAR1. 360,000 compounds, 1.5% hits. CHO RD-HGA16 TAAR1, Fluo-8 calcium fluorescence, antagonist. Q96RJ0. inhibition, % at 3 µM;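 active means inhibition above a per-plate cutoff, the mean inhibition of test compounds on that plate plus 3 SD, cut at about 49% in these data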
Target sequence (Q96RJ0 whole entry, looked up): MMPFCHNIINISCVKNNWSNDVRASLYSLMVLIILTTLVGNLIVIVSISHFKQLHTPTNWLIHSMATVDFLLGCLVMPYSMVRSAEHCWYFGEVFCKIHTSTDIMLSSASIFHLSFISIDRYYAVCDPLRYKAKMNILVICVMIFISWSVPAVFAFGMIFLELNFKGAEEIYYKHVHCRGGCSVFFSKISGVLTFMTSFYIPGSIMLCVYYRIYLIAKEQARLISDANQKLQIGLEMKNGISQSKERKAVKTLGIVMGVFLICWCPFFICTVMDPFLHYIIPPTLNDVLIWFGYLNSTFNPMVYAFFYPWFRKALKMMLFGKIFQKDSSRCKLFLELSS
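Test system – hTAAR1-expressing CHO RD-HGA16 cells, Gα16-coupled · Reagent – β-PEA at EC80 concentration, post-compound challenge · Compound dosing – 3 µM, single point · Timing – 140 s kinetic read after compound, 140 s after agonist · Detection – Fluo-8 intracellular calcium dye fluorescence, real-time kinetic reads · Control set – DMSO and EC80 PEA controls · Repeats – n of 1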
ANO1 block – blocks the mouse calcium-activated chloride channel TMEM16A | 310,000 compounds, 1.2% hits | HEK293 TMEM16A/YFP iodide influx fluorescence, ionomycin | AID 588511 | Q8BHY3 | normalized B-score (activity score, 25-100; higher = stronger inhibition) at 10 µM;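 active means ratio plate-corrected score three or more library SD toward inhibition, starting fluorescence score within five deviations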;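 further: score derived from kinetic fluorescence span divided by baseline fluorescence per well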
TAAR1 ag – human TAAR1 agonism. Q96RJ0. CHO RD-HGA16 TAAR1, Fluo-8 calcium fluorescence; vehicle wells 0%, saturating PEA agonist 100%. activation, % at 3 µM. 360,000 compounds, 0.99% hits. AID 624467;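 active means activation above the mean activation of all test compounds in the run plus 3 SD, cut at about 38% in these data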
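System: CHO-derived RD-HGA16 cells with stable Gα16 and human TAAR1. Times: 17-24 h plating, Fluo-8 75 min 37 °C, 30 min RT. Measured by: calcium-sensitive Fluo-8 signal, excitation 470-495, emission 515-575 nm. Read-out basis: % activation relative to PEA EC100 response. Control set: DMSO and PEA EC100. Repeats: no replicates (n 1).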
A number is an active result; - = inactive; . = no result given. Rows were chosen to be rich in hits. Some 3.9% of all compounds tested hit in one or more screens of this group.

SMILES	CRFBP-R2 agonist	CRFR2-BP antag	ANO1 activ	TAAR1 antag	ANO1 block	TAAR1 ag
Cc1cccnc1C1=NOC(Cc2ccccc2)C(=O)N1Cc1ccccc1F (stereo not given)	.	.	.	-	.	-
O=C(Cc1ccc(Br)c2ccccc12)N/N=C/c1ccccn1	-	-	-	-	25	-
CC(C)n1ncc2c(C(=O)Nc3ccccc3SCC(N)=O)cc(C3CC3)nc21	-	-	.	48.8	.	-
CCOC(=O)Cc1csc(NC(=O)CSc2nccn2C)n1	-	-	-	-	-	-
Cc1nn(C)c(C)c1N1C(=O)c2cccc3c(N)ccc(c23)C1=O	330	-	-	64	-	124
COc1cc(-c2nnc(SCc3cc(=O)oc4cc(O)c(O)cc34)o2)cc(OC)c1OC	-	-	-	-	-	-
c1cncc(-c2nc(NCC3COc4ccccc4O3)c3ccccc3n2)c1 (stereo not given)	-	-	-	54.2	-	-
CCCCCCOc1ccc(/C(C)=N/NC2=NCCN2)cc1[N+](=O)[O-]	-	-	-	-	-	38
Cc1nc2ccccc2n1CC(O)COc1ccc(Br)cc1 (stereo not given)	-	-	-	-	25	-
Cc1nn(C)c(C)c1N1C(=O)c2cccc3c(Br)ccc(c23)C1=O	-	-	-	-	-	-
COc1cc(/C=N/NC(=O)c2ccoc2C)cc(OC)c1OC	-	-	-	-	-	-
Cn1c(CSCc2ccc(Cl)c(Cl)c2)nnc1SCC(=O)Nc1nccs1	-	-	-	62	-	40
CCOC(=O)N1CCN(C(=O)c2ccc3nc(SCc4ccc(F)cc4)n(C)c3c2)CC1	-	51.0	-	-	-	-
CN(CC(=O)Nc1c(Cl)cccc1Cl)C(=O)c1cc(-c2cccs2)nn1-c1ccccc1	-	-	-	-	-	-
O=C1NC(=S)SC1=Cc1cccs1	-	-	-	-	.	-
Cc1nc2scc(-c3ccccc3)c2c(=O)n1N	-	-	-	-	-	-
Cc1cc(NC(=O)Cc2ccccc2)c2ccccc2n1	-	-	-	-	25	-
C#CCN1CC(COCCCC)Oc2cccc(Oc3ccc(C(C)(C)C)c(C)c3)c2S1(=O)=O (stereo not given)	.	.	.	-	.	-
O=C(CCC1CCCC1)NNC(=O)c1ccc(F)cc1	-	-	-	-	.	-
COc1ccc2cc(CO)c3cc(OC)c(OC)cc3c2c1	-	-	-	-	.	-
Cc1cccc(OCC(=O)Nc2ccc(C(=O)Nc3ccccc3C(=O)O)cc2)c1	-	-	.	-	.	-
O=C(Nc1cc(C(F)(F)F)ccc1Cl)C(Sc1cccc[n+]1[O-])c1ccccc1 (stereo not given)	160.2	-	-	-	-	-
COC(=O)c1scc(C)c1NC(=O)Nc1ccccc1	-	-	-	-	25	-
COc1ccccc1CCNC(=O)c1cc(-c2ccccn2)nc2ccccc12	-	-	-	52.0	.	-
COc1ccc(CC(=O)Nc2cccc(-c3nnc(-c4cccc(C)c4)o3)c2)cc1OC	-	-	-	78.4	100	-
SMILES	CRFBP-R2 agonist	CRFR2-BP antag	ANO1 activ	TAAR1 antag	ANO1 block	TAAR1 ag
COC(=O)C1=C(C)NC(C)=C(C(=O)OC)C1/C=C/c1ccccc1	-	53	-	-	-	-
C[C@H](NC(=O)c1[nH]cnc1C(=O)Nc1ccccc1F)c1ccccc1	-	-	.	-	.	-
COc1ccccc1-c1ccc2c(c1)O[C@@H](CN(C)C(=O)c1ccncc1)[C@H](C)CN([C@@H](C)CO)S2(=O)=O	-	-	.	-	.	-
COc1ccc(CN2CCCCC2C)cc1C (stereo not given)	162	60	-	-	-	-
C[C@H](O)[C@@]1(O)CC[C@H]2[C@@H]3CC[C@@H]4C[C@H](O)CC[C@]4(C)[C@H]3CC[C@@]21C	-	-	-	-	-	-
Brc1ccc2nc(-c3ccco3)c(CC3CCCCC3)n2c1	.	.	.	-	.	-
COC(=O)c1scc(C)c1NC(=O)c1ccccc1F	204	-	-	-	-	-
Cc1ccc([N+](=O)[O-])cc1NC(=O)c1ccc(C(C)(C)C)cc1	-	-	-	53	-	-
Cc1ccc(S(=O)(=O)N(CC(=O)N2CCOCC2)c2ccccc2F)cc1	-	-	-	-	-	-
COCC(C)NC(=O)CSc1ncnc2sc(-c3ccccc3)cc12 (stereo not given)	-	-	-	-	-	-
O=C(CCCn1c(=O)[nH]c2cc(Cl)ccc2c1=O)NC1CCCCCC1	-	-	-	-	25	-
Cc1ccc(C(=O)C(C)OC(=O)C2CCN(c3ccc(C(F)(F)F)cn3)CC2)cc1C (stereo not given)	-	-	-	-	-	-
COc1ccc(CC(=O)Nc2ccc(-c3nnc(-c4ccccc4)o3)cc2)cc1OC	-	-	-	.	-	.
CCCP(=O)(CC(=O)N(CC)CC)c1ccccc1 (stereo not given)	-	57.7	-	-	-	-
CCCCc1ccc(NC(=S)Nc2cccnc2)cc1	-	53	-	-	-	-
COC(=O)c1ccc(C)c(NC(=O)CCSc2ccc(Cl)cc2)c1	-	-	-	-	-	-
O=C1CN(C(=O)c2ccc(F)cc2)c2ccccc2N1	-	-	-	-	-	-
CC(=O)Nc1ccc(S(=O)(=O)NCCC(=O)OCC(=O)c2cccc(Br)c2)cc1	-	-	-	-	.	-
Cc1ccc(SC/C(O)=C(\C#N)c2nc3ccccc3s2)cc1	-	-	-	-	25	-
CCOC(=O)Cc1csc(NC(=O)CSc2ncnc3c2cnn3-c2ccc(OC)cc2)n1	-	-	-	50	-	-
COC(=O)[C@]1(C)N[C@H](c2ccc(-c3cccc(Cl)c3)cc2)[C@@H]2C(=O)N(C)C(=O)[C@@H]21	-	-	-	-	.	-
O=C(c1ccc(F)cc1Cl)N(Cc1ccco1)C1CCS(=O)(=O)C1 (stereo not given)	-	75	-	-	.	-
Cc1c2cnn(CC(=O)NC3CCCC3)c(=O)c2c(C)n1Cc1ccccc1	-	110.9	-	-	-	-
C#CCN1[C@@H]2CCN(C2)c2cc(Br)ccc2S1(=O)=O	-	-	.	-	.	-
COc1ccc(Cn2c(-c3ccc(OC)cc3)nc3c(c(=O)c4ccccc4n3C)c2=O)cc1	.	.	.	.	-	.
Cc1cc(=O)[nH]c(SCC(=O)Nc2ccc(Br)cc2)c1C#N	67.1	63.5	-	-	100	-
